Source: ChEMBL document CHEMBL4373735, “N-alkyl-hydroxybenzoyl anilide hydroxamates as dual inhibitors of HDAC and HSP90, downregulating IFN-γ induced PD-L1 expression” (Eur J Med Chem, 2020)
Calls of active or inactive are those of the source. The rule behind the calls is not given here.

Tests used:
[1] = target: Histone deacetylase 7 (Homo sapiens, UniProt Q8WUI4); assay: Inhibition of recombinant human N-terminal GST-tagged HDAC7 (518 to 991 residues) expressed in baculovirus infected insect cells using Boc-K(Ac)-AMC as substrate after 90 mins by fluorimetry analysis
Sequence of Histone deacetylase 7 (Q8WUI4 whole entry, the tested form may be a part, canonical isoform): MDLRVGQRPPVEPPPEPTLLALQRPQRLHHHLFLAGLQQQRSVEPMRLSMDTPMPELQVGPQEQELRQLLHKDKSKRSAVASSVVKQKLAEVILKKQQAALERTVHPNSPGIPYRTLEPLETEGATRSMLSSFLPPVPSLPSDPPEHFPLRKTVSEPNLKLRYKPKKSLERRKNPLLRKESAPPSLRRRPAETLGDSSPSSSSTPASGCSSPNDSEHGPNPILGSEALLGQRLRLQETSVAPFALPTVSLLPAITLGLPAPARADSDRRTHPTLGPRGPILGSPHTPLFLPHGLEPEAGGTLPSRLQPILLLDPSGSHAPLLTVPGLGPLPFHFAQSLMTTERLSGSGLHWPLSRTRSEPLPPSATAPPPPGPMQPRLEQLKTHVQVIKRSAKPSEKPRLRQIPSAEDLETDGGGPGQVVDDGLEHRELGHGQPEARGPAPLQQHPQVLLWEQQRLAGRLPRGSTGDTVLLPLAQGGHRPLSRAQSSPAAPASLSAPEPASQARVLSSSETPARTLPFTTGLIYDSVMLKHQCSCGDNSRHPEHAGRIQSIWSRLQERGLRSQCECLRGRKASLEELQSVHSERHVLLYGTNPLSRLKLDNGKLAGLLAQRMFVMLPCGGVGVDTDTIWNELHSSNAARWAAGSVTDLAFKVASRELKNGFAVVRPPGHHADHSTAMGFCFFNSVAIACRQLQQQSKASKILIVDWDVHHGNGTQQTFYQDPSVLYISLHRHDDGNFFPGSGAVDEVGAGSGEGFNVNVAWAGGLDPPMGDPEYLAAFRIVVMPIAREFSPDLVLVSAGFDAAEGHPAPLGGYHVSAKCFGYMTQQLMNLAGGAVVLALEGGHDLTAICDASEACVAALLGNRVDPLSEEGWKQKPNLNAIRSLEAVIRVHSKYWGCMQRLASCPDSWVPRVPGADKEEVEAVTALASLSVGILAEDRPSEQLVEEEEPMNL
In short: (§1)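 Isoform assays run by an outside contractor. […] Trichostatin A tested in parallel the same way as control.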

[2] = target: T1, Heat shock protein HSP90 (Homo sapiens) (UniProt P07900+P08238); assay: Inhibition of HSP90 in human H1975 cells assessed as downregulation of FAK protein level by Western blot analysis; format: cell-based
In short: (§2)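 H1975 cells given DMSO or 0.1-3 μM compound for 24 h, or 1 μM for varying times. HSP70 and HSP90 client proteins detected by Western blot of whole-cell lysates, with GAPDH as internal control. Repeated in at least three independent experiments.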

[3] = test system: A549; assay: Antiproliferative activity against human A549 cells assessed as cell growth inhibition after 48 hrs by sulforhodamine B assay; format: functional; conditions: Homo sapiens, A549, 48 h
In short: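 Cells seeded at 5000/well overnight; baseline plate fixed with 10% TCA at time of compound addition (T0). Treated with DMSO or graded doses for 48 h, fixed with 10% TCA, stained with 0.4% (w/v) SRB in 1% acetic acid, washed with 1% acetic acid, dye solubilised in 10 mM Trizma base, absorbance at 515 nm. GI50 from T0-corrected growth; at least three independent experiments, SD reported.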

[4] = target: T1, Heat shock protein HSP90 (Homo sapiens); assay: Inhibition of HSP90 in human H1975 cells assessed as downregulation of SRC protein level by Western blot analysis; format: cell-based; in short: as §2
[5] = test system: NCI-H1975; assay: Inhibition of IFNgamma-induced PD-L1 expression in human NCI-H1975 cells assessed as reduction in PD-L1 expression incubated for 48 hrs by Western blot analysis; format: functional, cell-based
In short: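 H1975 cells exposed to IFN-γ 20 ng/ml alone or together with compound at the indicated concentrations for 48 h. Lysates run on 10% reducing SDS-PAGE and transferred to nitrocellulose. Blocked in 5% milk/PBST, probed with mouse anti-PD-L1 for 1 h, HRP goat anti-mouse detected by ECL. β-actin used as loading control.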

[6] = test system: NCI-H1975; assay: Induction of apoptosis in human NCI-H1975 cells assessed as activation of caspase 8 at 0.1 to 3 uM measured after 48 hrs immunoblot analysis; format: functional, cell-based
In short: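 H1975 cells cultured with compound at the indicated concentrations for 48 h, then immunoblotted with the indicated antibodies. Lysis buffer was ice-cold RIPA-type with phosphatase and protease inhibitors, 30 min on ice. Proteins separated on 8-15% SDS-PAGE, transferred to PVDF, primary antibody overnight at 4°C, HRP secondary 1 h at room temperature, ECL detection.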

[7] = target: Histone deacetylase 8 (Homo sapiens, UniProt Q9BY41); assay: Inhibition of recombinant C-terminal His-fusion tagged and N-terminal Streptavidin2-tagged human HDAC8 (1 to 377 residues) expressed in insect cells using RHK-K(Ac)-AMC as substrate after 60 mins by fluorescence assay; in short: as §1
Sequence of Histone deacetylase 8 (Q9BY41 whole entry, the tested form may be a part): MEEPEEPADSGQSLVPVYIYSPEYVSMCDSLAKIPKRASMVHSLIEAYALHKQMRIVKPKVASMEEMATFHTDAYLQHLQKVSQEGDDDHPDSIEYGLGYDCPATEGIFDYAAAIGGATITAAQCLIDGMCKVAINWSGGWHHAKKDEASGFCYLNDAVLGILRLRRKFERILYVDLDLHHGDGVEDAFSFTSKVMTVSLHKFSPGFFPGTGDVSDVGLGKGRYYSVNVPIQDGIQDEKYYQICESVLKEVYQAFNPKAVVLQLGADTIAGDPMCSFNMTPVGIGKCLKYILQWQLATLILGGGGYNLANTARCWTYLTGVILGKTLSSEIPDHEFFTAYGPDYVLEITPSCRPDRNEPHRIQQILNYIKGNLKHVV

[8] = target: Histone deacetylase 4 (Homo sapiens, UniProt P56524); assay: Inhibition of recombinant N-terminal GST-tagged and C-terminal His-tagged human HDAC4 expressed in baculovirus infected insect cells using RHK-K(Ac)-AMC as substrate after 60 mins by fluorimetry analysis; in short: as §1
Sequence of Histone deacetylase 4 (P56524 whole entry, the tested form may be a part): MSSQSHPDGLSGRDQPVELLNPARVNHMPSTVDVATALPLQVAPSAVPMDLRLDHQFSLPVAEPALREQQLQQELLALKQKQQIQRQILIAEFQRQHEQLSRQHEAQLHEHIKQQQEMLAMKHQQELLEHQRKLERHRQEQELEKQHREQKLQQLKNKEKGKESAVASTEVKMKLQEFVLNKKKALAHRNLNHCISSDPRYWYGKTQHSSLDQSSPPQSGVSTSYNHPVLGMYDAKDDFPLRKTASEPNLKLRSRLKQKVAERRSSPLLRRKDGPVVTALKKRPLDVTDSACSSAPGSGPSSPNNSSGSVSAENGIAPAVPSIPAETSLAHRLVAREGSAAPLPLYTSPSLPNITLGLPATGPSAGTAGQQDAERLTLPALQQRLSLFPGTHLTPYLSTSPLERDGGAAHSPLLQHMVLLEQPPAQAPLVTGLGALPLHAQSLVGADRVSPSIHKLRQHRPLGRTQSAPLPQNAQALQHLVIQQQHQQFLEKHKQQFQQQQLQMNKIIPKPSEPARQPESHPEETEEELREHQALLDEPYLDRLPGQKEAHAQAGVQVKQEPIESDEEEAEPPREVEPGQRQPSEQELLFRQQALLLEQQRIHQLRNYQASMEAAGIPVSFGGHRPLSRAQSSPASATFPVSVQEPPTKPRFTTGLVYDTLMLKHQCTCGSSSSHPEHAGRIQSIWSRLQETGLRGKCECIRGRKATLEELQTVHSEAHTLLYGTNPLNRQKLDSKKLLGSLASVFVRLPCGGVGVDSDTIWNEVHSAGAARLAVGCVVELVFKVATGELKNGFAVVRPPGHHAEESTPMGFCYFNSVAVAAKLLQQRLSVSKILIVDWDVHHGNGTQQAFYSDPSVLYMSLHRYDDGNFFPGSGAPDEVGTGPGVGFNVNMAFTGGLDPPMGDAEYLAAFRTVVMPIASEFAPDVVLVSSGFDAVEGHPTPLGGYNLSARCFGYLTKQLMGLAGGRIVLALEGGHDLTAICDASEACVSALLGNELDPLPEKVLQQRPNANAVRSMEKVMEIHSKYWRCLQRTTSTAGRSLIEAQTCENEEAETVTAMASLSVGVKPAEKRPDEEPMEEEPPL

[9] = target: Polyamine deacetylase HDAC10 (Homo sapiens, UniProt Q969S8); assay: Inhibition of human HDAC10 using fluorescent-labelled p53 residues 379 to 382 (RHKKAc) peptide as substrate by fluorescence assay; in short: as §1
Sequence of Polyamine deacetylase HDAC10 (Q969S8 whole entry, the tested form may be a part): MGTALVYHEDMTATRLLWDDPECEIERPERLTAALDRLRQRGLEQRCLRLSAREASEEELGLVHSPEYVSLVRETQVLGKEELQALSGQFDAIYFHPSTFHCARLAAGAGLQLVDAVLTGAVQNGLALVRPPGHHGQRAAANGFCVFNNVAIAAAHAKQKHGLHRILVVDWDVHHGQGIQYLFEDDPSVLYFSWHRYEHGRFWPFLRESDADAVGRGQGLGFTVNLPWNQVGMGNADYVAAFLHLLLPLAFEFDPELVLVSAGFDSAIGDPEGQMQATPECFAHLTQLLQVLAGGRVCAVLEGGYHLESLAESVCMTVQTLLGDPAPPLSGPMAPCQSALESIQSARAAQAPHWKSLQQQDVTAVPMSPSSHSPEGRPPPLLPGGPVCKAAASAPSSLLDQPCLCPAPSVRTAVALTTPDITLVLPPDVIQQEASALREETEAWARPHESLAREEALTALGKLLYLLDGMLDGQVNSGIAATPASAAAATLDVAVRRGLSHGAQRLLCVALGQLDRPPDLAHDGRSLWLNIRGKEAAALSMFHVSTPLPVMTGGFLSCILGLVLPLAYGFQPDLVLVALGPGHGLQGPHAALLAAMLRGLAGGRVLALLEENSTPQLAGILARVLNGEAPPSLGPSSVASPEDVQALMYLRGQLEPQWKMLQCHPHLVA

| SMILES | IC50 [1] [µM] | inhibition [2] | GI50 [3] [µM] | inhibition [4] | inhibition [5] | Activity [6] | IC50 [7] [µM] | IC50 [8] [µM] | IC50 [9] [µM] |
| --- | --- | --- | --- | --- | --- | --- | --- | --- | --- |
| CC(C)c1cc(C(=O)N(C)c2ccc(NC(=O)CCCCCCCC(=O)NO)cc2)c(O)cc1O | 6.4 | Active | 0.44 | Active | Dose-dependent effect | Active | 3.41 | > 10 | > 10 |
| CC(C)c1cc(C(=O)N(C)c2ccc(NC(=O)CCCCCCC(=O)NO)cc2)c(O)cc1O | > 10 | Active | 0.77 | Active | Dose-dependent effect | Active | 0.422 | > 10 | 2.67 |
